Experiments:
[1] = tested on: MCF-7 (human breast adenocarcinoma); test: Cytotoxic assay, alamar blue, MCF-7; type: cell-based; conditions: MCF7, 72 h, read-out: IC50 MCF-7
Outline: (§1)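 Cells from ATCC, mycoplasma-negative, grown in RPMI 1640 with 10% FBS at 37 °C and 5% CO2. Seeded at 0.7 × 10^5 cells/mL (adherent) or 0.3 × 10^6 cells/mL (suspension), then pre-incubated for 24 h. Test compound in DMSO added for 72 h; doxorubicin was the positive control and DMSO the vehicle control. Resazurin stock (0.312 mg/mL) added 4 h before the end. Absorbance read at 570/595 nm. IC50 taken from non-linear regression of % inhibition versus log concentration.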

[2] = tested on: MRC-5 (human lung fibroblast); test: Cytotoxic assay, alamar blue, non-cancer MRC-5; type: cell-based; conditions: MRC5, 72 h, read-out: IC50 MRC-5
Outline: as §1

[3] = tested on: HepG2 (human hepatocellular carcinoma); test: Cytotoxic assay, alamar blue, HepG2; type: cell-based; conditions: HepG2, 72 h, read-out: IC50 HepG2
Outline: as §1

breast cancer (MCF7) = conditions: read-out: IC50 MCF7; cited from earlier work
prostate cancer (PC-3) = conditions: read-out: IC50 PC-3; cited from earlier work
lung cancer (SK-LU-1) = conditions: read-out: IC50 SK-LU-1; cited from earlier work

Row | SMILES | IC50 [1] | IC50 [2] | IC50 [3] | IC50 (breast cancer (MCF7)) | IC50 (prostate cancer (PC-3)) | IC50 (lung cancer (SK-LU-1))
1 | C[C@]12CC[C@@H]3c4ccc(O)cc4CC[C@H]3[C@@H]1CC[C@@]2(O)c1cn(CC(=O)c2ccccc2)nn1 [3a, 2-(4-((8R,9S,13S,14S,17S)-3,17-dihydroxy-13-methyl-7,8,9,11,12,13,14,15,16,17-decahydro-6H-cyclopenta[a]phenanthren-17-yl)-1H-1,2,3-triazol-1-yl)-1-phenylethan-1-one] | > 54.6 µM | > 54.6 µM | 29.7 µM |  |  | 
2 | C[C@]12CC[C@H](O)CC1=CC[C@@H]1[C@@H]2CC[C@]2(C)C(C(=O)Cn3cncn3)=CC[C@@H]12 [3β-hydroxy-21-(1H-1,2,4-triazol-1-yl)pregna-5,16-dien-20-one] |  |  |  | 360 µM | 17 µM | 230 µM
3 | COc1cccc2c1C(=O)c1c(O)c3c(c(O)c1C2=O)C[C@@](O)(C(=O)CO)C[C@@H]3O[C@H]1C[C@H](N)[C@H](O)[C@H](C)O1 [Doxorubicin] |  | 2.4 µM |  |  |  | 

Source: PMC6734327 (Heliyon, 2019)
